Experimental data reported in ChEMBL document CHEMBL4184298, “Development of Potent Inhibitors of Receptor Tyrosine Kinases by Ligand-Based Drug Design and Target-Biased Phenotypic Screening” (J Med Chem, 2018).

What was measured:
[1] = target: Proto-oncogene tyrosine-protein kinase receptor Ret (Homo sapiens, UniProt P07949); experiment: Inhibition of wild-type human partial length RET (E713 to D1014 residues) expressed in bacterial expression system using poly [Glu, Try] 4:1 as substrate in presence of [gamma-33P]ATP
Summary of the method: (§1)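 Radiometric assay on recombinant kinase: ³³P incorporation into the kinase substrate was measured and activity was expressed relative to a DMSO control.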

[2] = target: T1, Tyrosine-protein kinase receptor TYRO3 (Homo sapiens, UniProt Q06418); experiment: Inhibition of wild-type human partial length TYRO3 (S497 to T814 residues) expressed in bacterial expression system using poly [Glu, Try] 4:1 as substrate in presence of [gamma-33P]ATP; summary of the method: as §1
T1 sequence (Q06418 whole entry): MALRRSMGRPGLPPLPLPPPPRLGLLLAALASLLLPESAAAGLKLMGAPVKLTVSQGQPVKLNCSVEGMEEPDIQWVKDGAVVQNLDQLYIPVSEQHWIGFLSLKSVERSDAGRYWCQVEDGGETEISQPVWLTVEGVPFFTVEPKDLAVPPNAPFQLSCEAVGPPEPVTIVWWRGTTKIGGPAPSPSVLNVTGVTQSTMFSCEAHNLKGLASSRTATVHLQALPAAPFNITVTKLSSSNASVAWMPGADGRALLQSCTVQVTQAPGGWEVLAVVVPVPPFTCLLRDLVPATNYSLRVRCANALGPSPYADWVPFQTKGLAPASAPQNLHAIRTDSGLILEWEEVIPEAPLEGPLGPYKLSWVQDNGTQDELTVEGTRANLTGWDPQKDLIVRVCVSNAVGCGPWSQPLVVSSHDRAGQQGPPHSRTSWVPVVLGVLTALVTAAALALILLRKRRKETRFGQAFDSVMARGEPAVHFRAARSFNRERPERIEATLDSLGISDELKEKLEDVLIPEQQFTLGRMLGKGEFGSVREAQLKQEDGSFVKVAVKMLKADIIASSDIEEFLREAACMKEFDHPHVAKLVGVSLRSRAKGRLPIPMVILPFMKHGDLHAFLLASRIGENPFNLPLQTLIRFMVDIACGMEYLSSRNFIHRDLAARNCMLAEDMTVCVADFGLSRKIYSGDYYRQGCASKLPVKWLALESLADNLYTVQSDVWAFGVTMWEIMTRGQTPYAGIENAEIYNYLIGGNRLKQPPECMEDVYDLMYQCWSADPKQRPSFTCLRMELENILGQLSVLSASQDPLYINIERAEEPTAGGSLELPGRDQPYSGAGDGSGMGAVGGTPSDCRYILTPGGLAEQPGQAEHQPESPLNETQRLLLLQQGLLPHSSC

[3] = target: T2, Receptor-type tyrosine-protein kinase FLT3 (Homo sapiens, UniProt P36888); experiment: Inhibition of wild-type human partial length FLT3 (V592 to Y969 residues) expressed in bacterial expression system using poly [Glu, Try] 4:1 as substrate in presence of [gamma-33P]ATP
T2 sequence (P36888 whole entry): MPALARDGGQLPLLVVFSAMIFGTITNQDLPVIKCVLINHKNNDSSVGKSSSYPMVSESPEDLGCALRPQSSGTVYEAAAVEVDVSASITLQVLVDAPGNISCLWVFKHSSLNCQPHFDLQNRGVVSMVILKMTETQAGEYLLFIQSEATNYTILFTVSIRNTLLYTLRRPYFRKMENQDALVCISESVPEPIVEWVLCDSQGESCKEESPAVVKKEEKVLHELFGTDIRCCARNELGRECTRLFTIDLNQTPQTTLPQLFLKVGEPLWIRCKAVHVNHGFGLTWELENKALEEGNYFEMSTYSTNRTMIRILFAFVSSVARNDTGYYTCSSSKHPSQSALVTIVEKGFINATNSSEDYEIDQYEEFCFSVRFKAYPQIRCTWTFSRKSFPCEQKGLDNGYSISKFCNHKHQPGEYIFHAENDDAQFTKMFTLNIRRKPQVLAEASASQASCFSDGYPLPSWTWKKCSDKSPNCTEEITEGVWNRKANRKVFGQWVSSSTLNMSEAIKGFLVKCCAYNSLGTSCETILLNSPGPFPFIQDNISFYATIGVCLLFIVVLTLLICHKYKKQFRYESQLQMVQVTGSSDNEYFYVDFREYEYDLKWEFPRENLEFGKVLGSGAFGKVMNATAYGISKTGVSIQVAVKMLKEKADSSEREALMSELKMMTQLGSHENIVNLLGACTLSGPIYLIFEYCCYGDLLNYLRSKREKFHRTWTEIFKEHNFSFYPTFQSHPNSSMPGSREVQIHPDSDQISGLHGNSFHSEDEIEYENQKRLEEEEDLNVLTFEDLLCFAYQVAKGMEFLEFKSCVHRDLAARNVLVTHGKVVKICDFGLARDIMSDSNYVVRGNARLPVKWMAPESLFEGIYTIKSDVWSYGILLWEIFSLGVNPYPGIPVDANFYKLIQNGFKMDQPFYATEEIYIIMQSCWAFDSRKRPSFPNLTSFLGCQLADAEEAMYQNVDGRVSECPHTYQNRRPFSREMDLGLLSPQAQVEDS

Aurora kinase A = target: T3, Aurora kinase A (Homo sapiens, UniProt O14965); experiment: Inhibition of human partial length Aurora A (E122 to K401 residues) expressed in mammalian expression system using poly [Glu, Try] 4:1 as substrate in presence of [gamma-33P]ATP; summary of the method: as §1
T3 sequence (O14965 whole entry): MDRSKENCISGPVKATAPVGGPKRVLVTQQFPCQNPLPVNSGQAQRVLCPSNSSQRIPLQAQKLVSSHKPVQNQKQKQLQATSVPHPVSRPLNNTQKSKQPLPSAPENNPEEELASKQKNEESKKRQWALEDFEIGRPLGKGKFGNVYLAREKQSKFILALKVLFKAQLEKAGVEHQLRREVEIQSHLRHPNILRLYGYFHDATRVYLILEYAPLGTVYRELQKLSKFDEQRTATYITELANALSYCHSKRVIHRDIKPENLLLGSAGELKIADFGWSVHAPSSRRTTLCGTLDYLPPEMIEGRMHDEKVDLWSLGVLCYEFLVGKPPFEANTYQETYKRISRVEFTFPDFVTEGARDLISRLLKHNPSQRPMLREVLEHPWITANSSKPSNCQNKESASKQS

[4] = target: RAC-alpha serine/threonine-protein kinase (Homo sapiens, UniProt P31749); experiment: Inhibition of AKT (unknown origin) using poly [Glu, Try] 4:1 as substrate in presence of [gamma-33P]ATP; summary of the method: as §1
[5] = target: Serine/threonine-protein kinase mTOR (Homo sapiens, UniProt P42345); experiment: Inhibition of wild-type human partial length MTOR (L1382 to W2549 residues) expressed in mammalian expression system using poly [Glu, Try] 4:1 as substrate in presence of [gamma-33P]ATP; summary of the method: as §1
[6] = target: Hepatocyte growth factor receptor (Homo sapiens, UniProt P08581); experiment: Inhibition of wild-type human partial length MET (D1010 to S1367 residues) expressed in bacterial expression system using poly [Glu, Try] 4:1 as substrate in presence of [gamma-33P]ATP; summary of the method: as §1
Hepatocyte growth factor receptor, sequence (P08581 whole entry, the tested form may be a part): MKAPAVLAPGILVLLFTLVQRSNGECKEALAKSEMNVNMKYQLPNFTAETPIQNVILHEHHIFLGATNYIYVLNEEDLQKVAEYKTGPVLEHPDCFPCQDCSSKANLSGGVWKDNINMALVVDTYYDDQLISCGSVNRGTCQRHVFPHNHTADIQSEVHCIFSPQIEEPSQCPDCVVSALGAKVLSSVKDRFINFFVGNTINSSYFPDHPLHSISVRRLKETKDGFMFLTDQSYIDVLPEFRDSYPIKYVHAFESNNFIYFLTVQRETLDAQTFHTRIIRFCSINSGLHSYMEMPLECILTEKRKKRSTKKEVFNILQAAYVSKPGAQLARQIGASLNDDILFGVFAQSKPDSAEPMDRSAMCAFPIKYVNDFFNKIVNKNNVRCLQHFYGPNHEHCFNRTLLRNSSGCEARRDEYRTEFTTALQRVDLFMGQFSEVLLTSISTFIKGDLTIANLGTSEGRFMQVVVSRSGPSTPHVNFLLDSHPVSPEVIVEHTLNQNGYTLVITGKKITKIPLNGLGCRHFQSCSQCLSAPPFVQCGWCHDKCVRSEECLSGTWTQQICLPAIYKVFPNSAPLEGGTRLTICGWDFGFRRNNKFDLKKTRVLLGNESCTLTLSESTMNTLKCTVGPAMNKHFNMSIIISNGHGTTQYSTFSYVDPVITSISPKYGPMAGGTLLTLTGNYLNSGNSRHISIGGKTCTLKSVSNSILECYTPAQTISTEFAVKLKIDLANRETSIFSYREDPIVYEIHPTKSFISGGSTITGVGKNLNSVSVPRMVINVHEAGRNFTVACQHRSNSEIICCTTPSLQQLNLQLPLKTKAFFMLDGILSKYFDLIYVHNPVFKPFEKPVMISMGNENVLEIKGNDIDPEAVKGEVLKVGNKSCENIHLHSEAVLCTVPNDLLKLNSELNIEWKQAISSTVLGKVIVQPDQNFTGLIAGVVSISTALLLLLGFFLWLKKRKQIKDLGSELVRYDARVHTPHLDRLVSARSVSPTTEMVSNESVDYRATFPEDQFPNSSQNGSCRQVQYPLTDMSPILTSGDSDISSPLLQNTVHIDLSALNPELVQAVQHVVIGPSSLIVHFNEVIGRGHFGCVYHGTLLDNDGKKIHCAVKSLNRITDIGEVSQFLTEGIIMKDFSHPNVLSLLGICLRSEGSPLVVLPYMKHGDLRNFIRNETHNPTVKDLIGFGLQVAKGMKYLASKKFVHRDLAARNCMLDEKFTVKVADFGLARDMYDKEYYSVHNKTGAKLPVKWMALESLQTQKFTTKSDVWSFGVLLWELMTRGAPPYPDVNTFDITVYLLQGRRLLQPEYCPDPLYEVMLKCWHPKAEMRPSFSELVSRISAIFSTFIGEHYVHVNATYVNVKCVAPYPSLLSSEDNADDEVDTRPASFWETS

RAC-alpha serine/threonine-protein kinase, sequence (P31749 whole entry, the tested form may be a part): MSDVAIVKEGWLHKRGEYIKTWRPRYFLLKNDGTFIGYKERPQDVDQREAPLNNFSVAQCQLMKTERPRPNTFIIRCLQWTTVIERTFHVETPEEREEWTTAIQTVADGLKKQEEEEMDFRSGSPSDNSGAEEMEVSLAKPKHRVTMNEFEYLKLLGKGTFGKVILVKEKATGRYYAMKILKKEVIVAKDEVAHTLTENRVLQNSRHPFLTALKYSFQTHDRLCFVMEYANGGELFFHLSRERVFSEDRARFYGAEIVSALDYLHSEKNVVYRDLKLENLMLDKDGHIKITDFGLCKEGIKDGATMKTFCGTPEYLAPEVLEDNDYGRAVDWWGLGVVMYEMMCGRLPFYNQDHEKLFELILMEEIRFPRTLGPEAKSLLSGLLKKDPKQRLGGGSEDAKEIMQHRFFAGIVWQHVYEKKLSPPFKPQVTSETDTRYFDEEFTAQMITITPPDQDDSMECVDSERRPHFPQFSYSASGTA
Proto-oncogene tyrosine-protein kinase receptor Ret, sequence (P07949 whole entry, the tested form may be a part): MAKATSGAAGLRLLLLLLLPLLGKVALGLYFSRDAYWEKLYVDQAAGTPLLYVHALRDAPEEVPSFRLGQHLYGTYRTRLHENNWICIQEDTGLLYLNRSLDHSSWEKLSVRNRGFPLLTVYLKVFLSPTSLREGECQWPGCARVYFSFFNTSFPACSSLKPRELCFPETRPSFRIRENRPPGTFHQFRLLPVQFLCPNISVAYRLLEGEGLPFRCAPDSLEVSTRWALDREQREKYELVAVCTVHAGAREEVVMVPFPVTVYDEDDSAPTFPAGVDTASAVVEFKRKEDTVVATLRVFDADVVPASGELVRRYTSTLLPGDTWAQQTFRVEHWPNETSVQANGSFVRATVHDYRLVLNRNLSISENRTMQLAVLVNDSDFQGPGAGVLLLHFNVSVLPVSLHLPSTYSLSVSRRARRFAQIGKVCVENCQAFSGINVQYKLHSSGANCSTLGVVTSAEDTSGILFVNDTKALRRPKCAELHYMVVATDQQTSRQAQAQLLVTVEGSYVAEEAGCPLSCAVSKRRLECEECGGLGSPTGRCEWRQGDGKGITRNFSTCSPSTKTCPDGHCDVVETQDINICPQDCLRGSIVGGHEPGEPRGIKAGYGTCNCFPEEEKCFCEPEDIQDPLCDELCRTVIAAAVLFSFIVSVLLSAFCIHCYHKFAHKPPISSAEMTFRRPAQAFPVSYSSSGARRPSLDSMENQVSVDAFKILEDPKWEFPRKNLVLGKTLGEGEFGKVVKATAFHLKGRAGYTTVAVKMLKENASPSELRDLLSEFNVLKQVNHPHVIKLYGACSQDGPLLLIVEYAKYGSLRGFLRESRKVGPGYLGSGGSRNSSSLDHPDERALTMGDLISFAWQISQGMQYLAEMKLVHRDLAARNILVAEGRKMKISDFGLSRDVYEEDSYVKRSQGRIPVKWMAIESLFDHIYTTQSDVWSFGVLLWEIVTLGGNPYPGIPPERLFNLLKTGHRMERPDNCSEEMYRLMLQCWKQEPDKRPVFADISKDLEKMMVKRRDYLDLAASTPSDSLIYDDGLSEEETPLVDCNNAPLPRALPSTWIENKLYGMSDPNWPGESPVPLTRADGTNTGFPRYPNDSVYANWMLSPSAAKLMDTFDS

Row | SMILES | IC50 [1] | IC50 [2] | IC50 [3] | IC50 (Aurora kinase A) | IC50 [4] | IC50 [5] | IC50 [6]
1 | CNc1ncc2c(-c3ccc(N4CCN(C(=O)C(C)(C)C)CC4)nc3)nn(Cc3cn(Cc4ccccc4)nn3)c2n1 | 4000 nM | > 10000 nM | 1200 nM | 840 nM | > 10000 nM | > 10000 nM | > 10000 nM
2 | CNc1ncc2c(-c3ccc(N4CCN(C)CC4)nc3)nn(Cc3cn(Cc4ccccc4)nn3)c2n1 | 900 nM | > 10000 nM | 700 nM | 730 nM | > 10000 nM | > 10000 nM | > 10000 nM
3 | CNc1ncc2c(-c3ccc(OC)cc3)nn(CC3OCCO3)c2n1 | 1200 nM | > 10000 nM | 250 nM | 560 nM | > 10000 nM | > 10000 nM | > 10000 nM
4 | CCN1CCN(c2ccc(-c3nn(CC4CCCC4)c4nc(NC)ncc34)cn2)CC1 | 440 nM | > 10000 nM | 100 nM | 280 nM | > 10000 nM | > 10000 nM | > 10000 nM
5 | CNc1ncc2c(-c3ccc(N4CCNCC4)nc3)nn(Cc3cn(-c4ccsc4C(=O)OC)nn3)c2n1 | 430 nM | > 10000 nM | 860 nM | 790 nM | > 10000 nM | > 10000 nM | > 10000 nM
6 | CNc1ncc2c(-c3ccc(N4CCN(C)CC4)nc3)nn(CC3CCCC3)c2n1 | 60 nM | 3670 nM | 8 nM | 30 nM | > 10000 nM | > 10000 nM | 3500 nM
7 | Nc1nc(Nc2ccc3c(c2)CC[C@@H](N2CCCC2)CC3)nn1-c1cc2c(nn1)-c1ccccc1CCC2 [BEMCENTINIB] | 3 nM | 17 nM | 0.9 nM | 26 nM | > 10000 nM | > 10000 nM | 3400 nM
8 | CNc1ncc2c(-c3ccc(N4CCN(C(=O)C(C)(C)C)CC4)nc3)nn(CC3CCCC3)c2n1 | > 10000 nM | > 10000 nM | 300 nM | 610 nM | > 10000 nM | > 10000 nM | > 10000 nM
9 | CNc1ncc2c(-c3ccc(N4CCNCC4)nc3)nn(CC3CCCC3)c2n1 | 50 nM | > 10000 nM | 20 nM | 160 nM | > 10000 nM | > 10000 nM | 2100 nM
10 | CNc1ncc2c(-c3ccc(N4CCNCC4)nc3)nn(CC3OCCO3)c2n1 | 160 nM | > 10000 nM | 100 nM | 660 nM | > 10000 nM | > 10000 nM | > 10000 nM
11 | CCN1CCN(c2ccc(-c3nn(Cc4cn(Cc5ccccc5)nn4)c4nc(NC)ncc34)cn2)CC1 | 6200 nM | 1900 nM | > 10000 nM | > 10000 nM | 1900 nM | > 10000 nM | 6300 nM
12 | CNc1ncc2c(-c3ccc(N4CCNCC4)cc3)nn(Cc3cn(Cc4ccccc4)nn3)c2n1 | > 10000 nM | > 10000 nM | > 10000 nM | > 10000 nM | > 10000 nM | > 10000 nM | > 10000 nM
